SMILES strings stand for the structures. Activity calls are given as the source filed them. The calls are words filed in the database; no cut-off is given here.

For series [1], the system named is Mus musculus. Nature of the series: Antidiabetic activity in high fat diet-fed diabetic C57BL/6J Jms Slc mouse model assessed as normalization of fasting blood glucose level at 2.6 mg/day administered with food for 4 weeks measured 90 mins after last dose by glucose tolerance test in presence of glucose. Type of series: functional, organism-based. Put shortly:
(§1)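 Mice were male C57BL/6J Jms Slc, 5 wk old after 1 wk acclimatization. They were fed a 45%-fat HFD for 8 wk, then HFD with compound mixed in (1.0 g/kg diet, about 2.6 mg/day/mouse, 78 mg/day/kg) for 4 wk. Each mouse was fasted 6 h from the start of the light cycle and fasting glucose was measured. Glucose 1.0 g/kg was then given i.p., with readings at 60 and 90 min.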

Series [2] can be described thus: Selectivity ratio of IC50 for yeast PTP1 to IC50 for PTP1B.
The target in series [3] is T1, Tyrosine-protein phosphatase non-receptor type 1 (Homo sapiens, UniProt P18031).
T1 sequence (P18031 whole entry): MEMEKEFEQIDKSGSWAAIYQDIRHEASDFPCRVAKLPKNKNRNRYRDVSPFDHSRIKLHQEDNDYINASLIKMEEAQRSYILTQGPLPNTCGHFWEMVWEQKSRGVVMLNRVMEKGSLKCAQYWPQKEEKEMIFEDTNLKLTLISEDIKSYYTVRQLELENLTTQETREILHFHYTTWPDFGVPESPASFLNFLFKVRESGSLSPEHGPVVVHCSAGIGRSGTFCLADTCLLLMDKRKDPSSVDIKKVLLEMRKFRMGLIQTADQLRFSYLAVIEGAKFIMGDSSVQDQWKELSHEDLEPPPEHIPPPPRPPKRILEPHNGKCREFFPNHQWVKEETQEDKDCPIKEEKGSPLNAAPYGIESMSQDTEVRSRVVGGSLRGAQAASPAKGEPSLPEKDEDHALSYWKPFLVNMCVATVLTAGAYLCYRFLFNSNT
The series is described as follows: Inhibition of PTP1B expressed in Escherichia coli assessed as p-nitrophenol release from pNPP substrate preincubated for 10 mins. A digest of the protocol:
(§2)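 IC50 values against the PTP panel, with enzymes prepared as described in the supplementary material. Values are means ± SD of two or more experiments.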

In series [4] the test system is Mus musculus. Nature of the series: Antidiabetic activity in high fat diet-fed diabetic C57BL/6J Jms Slc mouse model assessed as normalization of fasting blood glucose level at 2.6 mg/day administered with food for 4 weeks measured 60 mins after last dose by glucose tolerance test in presence of glucose. Type of series: functional, organism-based. A digest of the protocol:
as §1

The test system of series [5] is Mus musculus. The series is described as follows: Antiobesity activity in high fat diet-fed diabetic C57BL/6J Jms Slc mouse model assessed as decrease in retroperitoneal fat at 2.6 mg/day administered with food for 4 weeks. Type of series: functional. A digest of the protocol: (§3)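 DIO male C57BL/6J Jms Slc mice were fed a 45%-fat HFD for 8 wk, then HFD with 0.1% w/w compound in feed (about 2.6 mg/day/mouse) for 4 wk. A 10%-fat LFD lean group ran throughout. Measures were weight gain, feed efficiency (weight gain/kcal ×100), and epididymal and retroperitoneal fat pad weights. n = 8/group; mean ± SEM; one-way ANOVA.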

Series [6] relates to Mus musculus. Nature of the series: Antiobesity activity in high fat diet-fed diabetic C57BL/6J Jms Slc mouse model assessed as decrease in serum triglyceride level at 2.6 mg/day administered with food for 4 weeks. Type of series: functional. Put shortly: (§4)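 DIO mice were fed HFD for 8 wk, then HFD containing 0.1% w/w compound (about 2.6 mg/day/mouse) for 4 wk. At the end of feeding, mice were deprived of food overnight. Serum total cholesterol, triglyceride and NEFA were then measured. Values are mean ± SEM.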

The test system of series [7] is Mus musculus. Nature of the series: Toxicity in high fat diet-fed diabetic C57BL/6J Jms Slc mouse model assessed as change in weight of kidney at 2.6 mg/day administered with food for 4 weeks. Type of series: organism-based. The settings on record: in vivo, po, 672 h. Put shortly:
(§5)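 At the end of the 4 wk in-feed dosing (about 2.6 mg/day/mouse in HFD), liver, kidney and lung weights were compared across the lean LFD, HFD control and treated groups.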

Series [8] deals with T2, Peroxisome proliferator-activated receptor gamma (Homo sapiens) (UniProt P37231).
T2 sequence (whole entry): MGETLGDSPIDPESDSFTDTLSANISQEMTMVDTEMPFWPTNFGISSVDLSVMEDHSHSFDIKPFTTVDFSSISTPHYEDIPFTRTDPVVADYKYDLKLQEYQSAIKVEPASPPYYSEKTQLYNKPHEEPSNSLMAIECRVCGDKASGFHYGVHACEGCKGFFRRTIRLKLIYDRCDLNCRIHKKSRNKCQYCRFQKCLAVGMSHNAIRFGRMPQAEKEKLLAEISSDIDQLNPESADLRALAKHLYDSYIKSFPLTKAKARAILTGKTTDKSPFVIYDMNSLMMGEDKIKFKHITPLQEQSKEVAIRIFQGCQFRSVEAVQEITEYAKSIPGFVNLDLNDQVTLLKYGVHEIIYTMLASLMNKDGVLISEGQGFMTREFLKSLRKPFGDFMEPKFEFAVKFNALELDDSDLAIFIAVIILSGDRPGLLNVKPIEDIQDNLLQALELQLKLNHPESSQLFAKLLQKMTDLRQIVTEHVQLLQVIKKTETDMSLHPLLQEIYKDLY
Nature of the series: Agonist activity at PPARgamma expressed in HepG2 cells co-expressing PPRE assessed as concentration required for maximal activation after 24 hrs by luciferase reporter gene assay. Type of series: functional, cell-based. A general note: In a reporter assay the amount or activity of a reporter protein is the signal.

For series [9], the system named is Mus musculus. The series is described as follows: Antiobesity activity in high fat diet-fed diabetic C57BL/6J Jms Slc mouse model assessed as weight gain/kcal at 2.6 mg/day administered with food for 4 weeks. Type of series: functional. Put shortly:
as §3

The subject of series [10] is Mus musculus. The series is described as follows: Toxicity in high fat diet-fed diabetic C57BL/6J Jms Slc mouse model assessed as change in weight of liver at 2.6 mg/day administered with food for 4 weeks. Type of series: organism-based. The settings on record: in vivo, po, 672 h. Put shortly: as §5
Series [11] has as its system Mus musculus. The series is described as follows: Toxicity in high fat diet-fed diabetic C57BL/6J Jms Slc mouse model assessed as change in weight of lung at 2.6 mg/day administered with food for 4 weeks. Type of series: organism-based. To be noted: in vivo, po, 672 h. Put shortly:
as §5

The test system of series [12] is Mus musculus. Nature of the series: Antiobesity activity in high fat diet-fed diabetic C57BL/6J Jms Slc mouse model assessed as decrease in total cholesterol level in serum at 2.6 mg/day administered with food for 4 weeks. Type of series: functional. A digest of the protocol:
as §4

Series [13] deals with T3, Tyrosine-protein phosphatase 1 (Saccharomyces cerevisiae S288c, UniProt P25044).
T3 sequence (P25044 whole entry): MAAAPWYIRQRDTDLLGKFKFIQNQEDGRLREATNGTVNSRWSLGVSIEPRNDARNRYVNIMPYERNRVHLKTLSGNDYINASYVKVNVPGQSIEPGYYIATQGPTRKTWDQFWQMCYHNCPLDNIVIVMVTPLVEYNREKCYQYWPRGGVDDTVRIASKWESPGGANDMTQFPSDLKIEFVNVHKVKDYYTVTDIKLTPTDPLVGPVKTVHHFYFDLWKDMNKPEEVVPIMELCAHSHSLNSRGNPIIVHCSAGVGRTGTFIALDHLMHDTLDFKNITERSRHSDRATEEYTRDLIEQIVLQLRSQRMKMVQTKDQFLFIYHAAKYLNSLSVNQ
Nature of the series: Inhibition of yeast PTP1 expressed in Escherichia coli assessed as p-nitrophenol release from pNPP substrate preincubated for 10 mins. Put shortly:
as §2

What is called IC50 is the point on the concentration scale where inhibition reaches its midpoint. For `Cc1ccc(S(=O)(=O)Oc2cc(OCc3ccc(C(F)(F)F)cc3)c(/C=C3\SC(=O)NC3=O)cc2Br)cc1`, the outcome with Mus musculus [1] and with Mus musculus [4] was inactive. Further, in [2], the Ratio IC50 is more than 10. For the same compound, the IC50 in series [3] came to 1.3 µM; in [13], 12 µM. The Activity with Mus musculus [5] was 0.43 g; with Mus musculus [6], 76 mg/dL; in the series with Mus musculus [7], “Non-toxic”; in series [8], 1.5 µM; in the series on Mus musculus [10] it was “Non-toxic”; in the series with Mus musculus [11], “Non-toxic”. Moreover, in the series on Mus musculus [12], the Activity was determined as 124 mg/dL. In addition, in the series on Mus musculus [9], the feed efficiency turned out to be 0.57 g/100 kcal.
